# Data reported in ChEMBL document CHEMBL1126943, “N-substituted dibenzoxazepines as analgesic PGE2 antagonists” (J Med Chem, 1993).
# Where “and” joins values, the source holds several entries; their conditions need not be identical. Equal values may be shown once. Calls of active or inactive are those of the source. The calls are words filed in the database; no cut-off is given here.
# Experiments:
# Mus musculus [1] = assay: Antinociception at dosage of 30 mg/kg administered in 10 mice.; assay type: functional
# In short: (§1)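 Male albino CD-1 mice, 20–30 g, were given test compound sc or ig (0.1 mL/10 g) at 30 mg/kg. After 25 min they received 0.025% (w/v) phenylbenzoquinone ip. Writhes were counted for 10 min, starting 5 min later. A mouse counted as protected if its writhes were ≤ half the median of that day's saline group. The result is the number of mice protected.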
# Mus musculus [2] = assay: Compound was evaluated for antinociception at dosage of 30 mg/kg administered in 9 mice; assay type: functional; in short: as §1
# Cavia porcellus [3] = species: Cavia porcellus; assay: Antinociceptive activity against PGE-2 in guinea pig ileum at 3 uM; inactive; assay type: functional, organism-based
# Mus musculus [4] = assay: Effective dose required for writhing response in mouse […] on ig administration; assay type: functional; details: po
# In short: (§2)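 In the mouse phenylbenzoquinone writhing test, male CD-1 mice (20–30 g) were dosed ig or sc. After 25 min, 0.025% phenylbenzoquinone was given ip, and writhes were counted over 10 min beginning 5 min later. Protection meant ≤ half the saline median. The ED50 is the dose protecting 50% of mice, with 95% confidence limits from maximum likelihood.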
# Mus musculus [5] = assay: Effective dose required for writhing response in mouse […] on sc administration; assay type: functional; in short: as §2
# Cavia porcellus [6] = species: Cavia porcellus; assay: Antinociceptive activity against PGE-2 in guinea pig ileum at 3 uM; assay type: functional; details: read-out: pA2 (converted)
# In short: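 Ileum segments (2 cm) from male Hartley guinea pigs were held in modified Tyrode with atropine (0.14 μM) and pyrilamine (2.5 μM), at 37 °C under 95% O2/5% CO2 and 1 g tension. PGE2 concentration–response curves (2 min per dose) were run without and then with test compound. pA2 was calculated from the dose ratio at 3 μM compound.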
smiles,measurement,setting,value
Cl.O=C(Cc1ccncc1)NNC(=O)N1Cc2ccccc2Oc2ccc(Cl)cc21,No. of mice,Mus musculus [1],1
same,No. of mice,Mus musculus [2],3
Cl.O=C(NNC(=O)N1Cc2ccccc2Oc2ccc(Cl)cc21)c1cccnc1,No. of mice,Mus musculus [1]; 30 mg/kg,3 and 1
same,pA2,Cavia porcellus [3],inactive
Cl.O=C(NNC(=O)N1Cc2ccccc2Oc2ccc(Cl)cc21)c1ccncc1,No. of mice,Mus musculus [1]; 30 mg/kg,1 and 2
same,pA2,Cavia porcellus [3],inactive
Cl.O=C(NNC(=O)C(F)(F)Cc1ccccn1)N1Cc2ccccc2Oc2ccc(Cl)cc21,ED50,Mus musculus [4],9.7 mg/kg
Cl.O=C(/C=C/c1ccccn1)NNC(=O)N1Cc2ccccc2Oc2ccc(Cl)cc21,No. of mice,Mus musculus [1]; 30 mg/kg,1 and 2
same,pA2,Cavia porcellus [3],inactive
O=C(/C=C/c1cccnc1)NNC(=O)N1Cc2ccccc2Oc2ccc(Cl)cc21,No. of mice,Mus musculus [1]; 30 mg/kg,6 and 5
O=C(CCCc1ccncc1)NNC(=O)N1Cc2ccccc2Oc2ccc(Cl)cc21,No. of mice,Mus musculus [1],6
same,ED50,Mus musculus [5],9.7 mg/kg
Cl.O=C(CCc1ccncc1)NNC(=O)N1Cc2ccccc2Oc2ccc(Cl)cc21,ED50,Mus musculus [5],6.3 mg/kg
same,Kb,Cavia porcellus [6],316 nM
same,ED50,Mus musculus [4],6.8 mg/kg
O=C(CCCCCl)NNC(=O)N1Cc2ccccc2Oc2ccc(Cl)cc21 [PINADOLINE],Kb,Cavia porcellus [6],631 nM
O=C(Cc1ccccc1)NNC(=O)N1Cc2ccccc2Oc2ccc(Cl)cc21,Kb,Cavia porcellus [6],1000 nM
CC(=O)Oc1ccccc1C(=O)O [ASPIRIN],ED50,Mus musculus [4],42.3 mg/kg
Cl.O=C(NNC(=O)N1Cc2ccccc2Oc2ccc(Cl)cc21)c1ccccn1,No. of mice,Mus musculus [1]; 30 mg/kg,3 and 2
same,pA2,Cavia porcellus [3],inactive
CC(=O)NNC(=O)N1Cc2ccccc2Oc2ccc(Cl)cc21,Kb,Cavia porcellus [6],3160 nM
Cl.O=C(NNC(=O)C(F)(F)C(O)c1ccncc1)N1Cc2ccccc2Oc2ccc(Cl)cc21 (stereo not given),No. of mice,Mus musculus [1],5
same,ED50,Mus musculus [4],12.3 mg/kg
CC(C)Cc1ccc(C(C)C(=O)O)cc1 (stereo not given) [IBUPROFEN],ED50,Mus musculus [4],4.8 mg/kg
Cl.O=C(CCCc1ccccn1)NNC(=O)N1Cc2ccccc2Oc2ccc(Cl)cc21,No. of mice,Mus musculus [1]; 30 mg/kg,4 and 5
Cl.O=C(/C=C/c1ccncc1)NNC(=O)N1Cc2ccccc2Oc2ccc(Cl)cc21,No. of mice,Mus musculus [1]; 30 mg/kg,2 and 4
Cl.O=C(CCc1ccccn1)NNC(=O)N1Cc2ccccc2Oc2ccc(Cl)cc21,ED50,Mus musculus [5],9.8 mg/kg
same,Kb,Cavia porcellus [6],398 nM
same,ED50,Mus musculus [4],5.8 mg/kg
CCCCCC(=O)NNC(=O)N1Cc2ccccc2Oc2ccc(Cl)cc21,Kb,Cavia porcellus [6],251 nM
Cl.O=C(Cc1cccnc1)NNC(=O)N1Cc2ccccc2Oc2ccc(Cl)cc21,No. of mice,Mus musculus [1]; 30 mg/kg,3 and 5
Cl.O=C(CCc1cccnc1)NNC(=O)N1Cc2ccccc2Oc2ccc(Cl)cc21,No. of mice,Mus musculus [1]; 30 mg/kg,6 and 5
O=C(CCc1cccc[n+]1[O-])NNC(=O)N1Cc2ccccc2Oc2ccc(Cl)cc21,No. of mice,Mus musculus [1]; 30 mg/kg,1 and 3
O=C(CCc1cc[n+]([O-])cc1)NNC(=O)N1Cc2ccccc2Oc2ccc(Cl)cc21,No. of mice,Mus musculus [1],5
Cl.O=C(NNC(=O)C(F)(F)C(O)c1ccccn1)N1Cc2ccccc2Oc2ccc(Cl)cc21 (stereo not given),ED50,Mus musculus [5],7.1 mg/kg
same,Kb,Cavia porcellus [6],31.6 nM
same,ED50,Mus musculus [4],9.1 mg/kg
Cl.O=C(Cc1ccccn1)NNC(=O)N1Cc2ccccc2Oc2ccc(Cl)cc21,No. of mice,Mus musculus [1],2
same,pA2,Cavia porcellus [3],inactive
CCCC(=O)NNC(=O)N1Cc2ccccc2Oc2ccc(Cl)cc21,Kb,Cavia porcellus [6],1000 nM
